From PubChem BioAssay
XBP1 UPR activ: activators of adaptive arm of unfolded protein response (XBP1); AID 463104; activation, % at 20 µM; CHO-XBP1 luciferase reporter, IRE1-XBP1 UPR activation, luminescence; percent of tunicamycin response, DMSO as zero; 330,000 compounds, 0.33% hits;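 active = versus positive control, 20 µM dose yields 30% or more activation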
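Signal: luciferase luminescence; Assay system: CHO-XBP1 luciferase reporter cells; Amount: one thousand reporter cells per well; Dosing: 20 µM single concentration, DMSO 1%; Benchmarks: high control tunicamycin 10 µg/mL final, low control DMSO vehicle only; Schedule: 6 h compound exposure at 37 °C, 5% CO2; Evaluation: percent activation relative to tunicamycin reference.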
L major viab: reduces viability of Leishmania major promastigotes; resazurin fluorescence viability; inhibition, % at 10 µM; 200,000 compounds, 9% hits; AID 1063; in the data active = inhibition above about 50%;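 note: promastigotes grown with compound for 44 hours at 28 °C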
T cruzi inh: T. cruzi replication inhibition; 300,000 compounds, 1.4% hits; T. cruzi beta-gal in NIH3T3, luminescence, 90 h; inhibition, % (concentration not given with the values);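 active = mean inhibition across valid replicates above about 55%, limit read from the data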;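 note: signal also drops with host cell toxicity which is not excluded here; higher percent means less beta-gal luminescence so fewer parasites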
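Assay system: NIH/3T3 host cells with β-galactosidase reporter T. cruzi; input: 5,000 host fibroblasts per well; compound: single 50 nL compound addition per well in DMSO; timing: ≥90 h infection period, 3 h prior cell attachment; measured by: GalScreen β-gal luminescence, detergent lysis, 60 min; evaluation: percent inhibition of parasite-derived β-gal signal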
CHOP inhibitor: blocks CHOP induction under ER stress; CHO-K1 CHOP-promoter luciferase, tunicamycin-induced, 15-18 h; inhibition, % at 10 µM; 220,000 compounds, 3.8% hits;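 active = compounds that reduced the stress-induced luciferase reporter signal by more than about 70% of percent inhibition, limit read from the data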
CHOP UPR activ: activators of apoptotic arm of unfolded protein response (CHOP) | CHO-CHOP luciferase reporter, UPR activation, luminescence; percent of tunicamycin response over DMSO baseline | 330,000 compounds, 0.34% hits | activation, % at 10 µM;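 active = at 10 µM dose, activation of 40% or more, normalized to positive control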
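System: CHO-CHOP luciferase reporter cell line; amount: 500 cells/well; buffer or medium: F12 medium containing 10% fetal bovine serum; incubation: 6 h compound exposure at 37 °C after overnight seeding; measured by: luciferase luminescence after 10 min with Steady-Glo reagent; evaluation: % reporter activation, DMSO baseline versus tunicamycin full activation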
Dynein transport: dynein cargo transport inhibition; 3617.4 mouse cells, GR-EGFP nuclear translocation imaging; test concentration mostly 20 µM; stimulated with dexamethasone, 1 µM; stronger effect = lower value; z-score, hits read low; 220,000 compounds, 0.47% hits;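 active = plate z-score of nuclear minus cytoplasmic receptor signal below a set negative limit, without overly bright fluorescence or cell loss, cut at about -3.5 in these data, passing the limit was not always enough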;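 note: z-score of nuclear minus cytoplasmic ring GR-EGFP intensity difference per well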
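medium = tetracycline-free induction medium containing charcoal-stripped FBS | also added = 1.0 µM final dexamethasone stimulus | schedule = 48 h induction, 1 h compound, 30 min dex at 37 °C | technique = fixed, Hoechst-stained cells imaged at 10x for EGFP | measure = GR-EGFP nuclear translocation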
A number is an active result; i = inactive; nt = no result given. Many of the other results were omitted from the sample, so hits are more common in it than they were.

SMILES | XBP1 UPR activ | L major viab | T cruzi inh | CHOP inhibitor | CHOP UPR activ | Dynein transport
O=C1/C(=C/c2ccccc2F)SC(=S)N1CCC(=O)N1CCCCC1CCO (stereo not drawn) | i | nt | i | nt | i | nt
Cc1ccc2sc(N(CCCN(C)C)C(=O)c3ccc(S(=O)(=O)N4CCOCC4)cc3)nc2c1C | i | nt | 66.1 | nt | i | nt
Cn1c(SCC(=O)N2CCc3ccccc3C2)nnc1-c1cccs1 | i | 78 | i | i | i | i
O=C1S/C(=C\c2ccc(O)c([N+](=O)[O-])c2)C(=O)N1c1ccccc1Cl | i | i | i | i | i | i
Cc1ccc(-c2ccc(=O)n(Cc3cccc(Br)c3)n2)cc1 | i | nt | i | nt | i | nt
COc1ccc(C(CNC(=O)c2oc3ccc(Br)cc3c2C)N2CCCCC2)cc1 (stereo not drawn) | i | 60 | 55 | 78 | i | i
COc1ccc(S(=O)(=O)N2CCOCC2)cc1NS(=O)(=O)c1ccc(F)c(F)c1 | i | nt | nt | nt | i | nt
CCCCN(CC)CCNC(=O)c1cc2c(-c3ccccc3F)nn(C)c2s1 | i | nt | i | nt | i | nt
O/N=C/c1cc(Br)ccc1OCc1ccc(F)cc1 | i | 100 | i | nt | i | i
COc1ccc(CN(C)C(=O)c2cccc(Oc3ccccc3)c2)c(OC)c1OC | i | nt | i | nt | i | nt
CCCOc1ccc(-c2nn(-c3ccccc3)cc2/C=C2\SC(N)=NC2=O)cc1C | i | i | 56 | i | i | i
CC(Sc1nnc(-c2cccnc2)n1N)C(=O)Nc1ccc2c(c1)OCCO2 (stereo not drawn) | i | nt | nt | nt | i | nt
O=C(CCCSc1ccccc1)Nc1nc(-c2ccco2)c(-c2ccco2)s1 | nt | 75 | i | i | nt | i
C=C(C)c1cccc(C(C)(C)NC(=O)Nc2ccc(OC)cc2)c1 | i | i | i | i | i | i
Clc1cccc(NCc2nnc(SCc3ccccc3Cl)o2)c1 | i | i | i | i | i | i
Cc1cc(/C=N/n2cnnc2)c(C)n1-c1ccc(Cl)cc1 | i | i | i | i | i | i
Cc1ccc(S(=O)(=O)N/N=C\c2ccc([N+](=O)[O-])o2)cc1C | i | nt | i | nt | i | nt
CCOC(=O)N/N=C\c1ccc(-c2cc(Cl)ccc2Cl)o1 | i | i | i | i | i | i
C/C(=N\NC(=O)C1CCCN(S(=O)(=O)c2ccccc2)C1)c1ccccn1 (stereo not drawn) | i | 99.5 | i | i | i | i
COc1cc(Cl)c(CN2CCC(CO)(CCOc3ccccc3)CC2)cc1OC | i | nt | i | nt | i | nt
COc1ccc2nc3oc(C(=O)NC4CCN(Cc5ccccc5)CC4)cc3cc2c1 | i | 99.8 | nt | i | i | i
O=C(Nc1nc2ccc(Cl)cc2s1)c1ccc(Br)o1 | i | i | i | 74.2 | i | i
O=C(CC1Sc2ccccc2NC1=O)c1ccc(Br)cc1 (stereo not drawn) | i | i | i | 72 | i | i
CCCCN(CC)S(=O)(=O)c1ccc(C(=O)Nc2nnc(-c3cccs3)o2)cc1 | i | 98.7 | 63.4 | nt | i | i
CC(=O)Nc1nc(C)c(-c2csc(Nc3cccc([N+](=O)[O-])c3)n2)s1 | i | 97 | 55 | 95 | i | i
SMILES | XBP1 UPR activ | L major viab | T cruzi inh | CHOP inhibitor | CHOP UPR activ | Dynein transport
CC(=O)Nc1ccc(OCCOc2ccc([N+](=O)[O-])cc2)cc1 | i | nt | i | i | i | i
O=C(Oc1ccc(Cl)c2cccnc12)c1cccnc1 | i | nt | i | nt | i | nt
O=C(Nc1ccccc1N1CCOCC1)C1CCN(S(=O)(=O)c2ccccc2F)CC1 | i | 56.5 | i | i | i | i
CCN(CC)C(=O)CN(c1ccc(F)c(Cl)c1)S(C)(=O)=O | i | i | i | 76 | i | i
O=C(NCc1csc2ccccc12)Nc1cc(Cl)cc(Cl)c1 | i | nt | i | 86.3 | i | i
O=C(CN1C(=O)/C(=C2/SC(=S)N(CCS(=O)(=O)O)C2=O)c2ccccc21)Nc1cccc(Br)c1 | i | nt | nt | nt | i | nt
Nc1nc(Nc2ccccc2)nc(NCc2ccccc2)c1[N+](=O)[O-] | i | nt | i | i | i | i
CC(C)(C)c1ccc(NC(=O)CSc2n[nH]c(=O)n2C2CC2)cc1 | i | nt | nt | nt | i | nt
COc1ccc(Cl)cc1N(CC(=O)Nc1ccc2c(c1)OCO2)S(C)(=O)=O | i | i | i | i | i | i
COc1ccc(S(=O)(=O)N2CCC(C(=O)NCc3cccnc3)CC2)cc1OC | i | nt | i | nt | i | nt
Cc1cc(OCCCCNC(C)C)cc(C(C)C)c1 | i | 97 | i | i | i | i
O=C(NNS(=O)(=O)c1ccc(Cl)cc1)c1cccc(S(=O)(=O)N2CCOCC2)c1 | i | nt | i | i | i | i
COc1ccc(CCC(=O)NNC(=O)c2ccc(OC)cc2)cc1 | i | nt | i | nt | i | nt
CCCc1cc(-c2[nH]ncc2-c2ccc(C(=O)OCC)o2)c(O)cc1O | i | i | i | i | i | i
COC(=O)c1ccc(OCc2nn[nH]n2)cc1 | i | nt | i | nt | i | nt
CCN(CC)CCNC(=O)C(=O)NCC1OCCN1C(=O)c1ccc2c(c1)OCO2 (stereo not drawn) | i | 54 | i | i | i | i
O=C(OC1C2CCC1C1CN(CCc3ccccc3)CC12)c1ccccc1 (stereo not drawn) | i | 51 | i | i | i | i
Cc1ccc(Cl)cc1N1CCN(S(=O)(=O)c2cc3c(cc2C)NC(=O)CO3)CC1 | i | nt | i | nt | i | nt
CC(C)C1OC(c2cccc(NC(=O)c3cccs3)c2)OCC1(C)C (stereo not drawn) | i | i | i | 79 | i | i
COc1cc(OC)c(-c2nc3ccccc3s2)cc1OC | i | i | i | 72.4 | i | i
CN(C)CCOc1ccc2c(c1)Sc1ccccc1CC2=O | i | 100 | i | i | i | i
Cc1cc(C(=O)NCCC(C)C)c2ccccc2n1 | i | nt | i | i | i | i
Cn1c(NC(=O)c2ccccc2NC(=O)C(C)(C)C)nc2ccccc21 | i | 77.2 | i | i | i | i
CCN(CC)S(=O)(=O)c1ccc(C(=O)Nc2nnc(-c3ccco3)o2)cc1 | i | 91.9 | i | i | i | i
CCN(CC)c1ccc(N=Nc2nn(C)c(C)c2[N+](=O)[O-])cc1 | i | 53 | i | i | i | i
